WT yeast gro inh: growth inhibition of WT yeast, mitochondrial fusion screen. inhibition, % at 10 µM. mitochondrial fusion phenotypic screen, WT strain. hit rate 2.1% among 190,000. AID 1362; in the data active = inhibition above about 58%; tested in S. cerevisiae
TNAP act hi DEA: TNAP (human) activation, high acceptor; purified TNAP, CDP-star luminescence, 1 M DEA, 30 min; hits give high values; 0 = EDTA background, 1 = DMSO-only activity; activation factor at 20 µM; 200,000 tested, under 10 active; AID 1136;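 active = activation factor at least 2 at 20 µM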
Target sequence (P05186 whole entry, looked up): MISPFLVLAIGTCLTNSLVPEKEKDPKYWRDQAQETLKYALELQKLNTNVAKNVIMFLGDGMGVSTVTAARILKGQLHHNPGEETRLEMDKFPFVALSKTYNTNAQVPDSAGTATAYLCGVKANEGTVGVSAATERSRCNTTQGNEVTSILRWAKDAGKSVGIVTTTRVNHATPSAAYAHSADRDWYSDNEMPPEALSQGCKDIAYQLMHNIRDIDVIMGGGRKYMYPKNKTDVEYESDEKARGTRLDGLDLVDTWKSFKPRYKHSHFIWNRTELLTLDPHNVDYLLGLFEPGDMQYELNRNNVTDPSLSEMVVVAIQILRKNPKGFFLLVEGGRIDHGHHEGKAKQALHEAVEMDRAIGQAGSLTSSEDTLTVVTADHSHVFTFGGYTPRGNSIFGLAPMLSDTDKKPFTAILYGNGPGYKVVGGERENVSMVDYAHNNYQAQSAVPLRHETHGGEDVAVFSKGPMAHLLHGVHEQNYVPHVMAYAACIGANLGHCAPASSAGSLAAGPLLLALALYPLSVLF
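Test system – human TNAP · Doses – 20 µM single point · Incubation – 30 min, room temperature · Signal – luminescent substrate turnover signal · Read-out basis – activation factor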
TNAP inh hiacc: inhibitors of human TNAP at high phosphate acceptor concentration | P05186 | purified TNAP, CDP-star luminescence, 1 M DEA | inhibition, % at 20 µM | hit rate 0.03% among 200,000;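 active = over 50% inhibition of tissue-nonspecific alkaline phosphatase at 20 µM in the single-dose screen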;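 note: plate controls were DMSO wells for no effect and EDTA-quenched wells as full inhibition for full effect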
TNAP inh noacc: inhibitors of human TNAP without phosphate acceptor; purified TNAP, CDP-star luminescence, 30 min; hit rate 0.26% among 200,000; P05186; inhibition, % at 20 µM;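 active = tissue-nonspecific alkaline phosphatase inhibition above about 50% at 20 µM in the single-dose screen, limit read from the data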;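 note: 0% = DMSO negative control and 100% = EDTA positive control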
Arbovirus anti: antivirals against arbovirus infection. arbovirus infection cell-based antiviral screen. inhibition, % at 10 µM. hit rate 0.37% among 200,000; in the data active = inhibition above about 30%
Active calls of the source: *; ! = not active in a repeat. Shown are actives, neighbours in structure and some others; about 2.6% of the full set was active somewhere.

SMILES	WT yeast gro inh	TNAP act hi DEA	TNAP inh hiacc	TNAP inh noacc	Arbovirus anti
Cc1ccc(NC2=C(Cl)C(=O)OC2OC(=O)c2ccccc2)c(C)c1 (stereo not given)	23.4	1	2.8	-6.5	7.4
CCC(C(=O)OCC(=O)Nc1cc(Cl)cc(Cl)c1)c1ccccc1 (stereo not given)	79.3*	1	1.4	-6.1	13.6
CC(C)Oc1cccc(C(=O)NC(=S)Nc2ccccc2)c1	49.9	0.9	5.4	0.7	35.9*
Cc1cs/c(=N\N=C2CCCCC2)n1Cc1ccco1	12.2	1	-1.0	-17.7	13.6
CCOc1cccc(-c2nn(-c3ccccc3)cc2/C=C(/C#N)C(=O)NCCCn2ccnc2)c1	59.7*	1	-3.8	0.1	-38.6
O=C(/C=C/c1ccccc1)c1ccc2c(c1)OCCCCO2	14.8	1	-3.8	-10.1	-39.0
Cc1ccc(C2(C)CC(C)(C)N(C(=O)CSc3nnc(C)s3)c3ccccc32)cc1 (stereo not given)	59.2*	1	0.0	-13.9	-23.3
CCOc1cccc(Oc2ncccc2C(=O)/C(C#N)=C/N(C)C)c1	95.1*	1	1.3	-3.9	0.4
C[N+]1(CC(=O)Nc2ccc(F)cc2)CCN(C(=O)c2ccco2)CC1	67.4*	1	-4.9	-13.0	5.1
CC1(C)CC(=O)c2c(-c3cccnc3)n[nH]c2C1	-18.3	1.1	-5.8	71.9*	-1.0
CCn1c(C)nc2cc(C(=O)NNC(=S)Nc3ccc(OC)cc3)ccc21	10.5	1	-0.9	-164.8	12.1
CN1CCN(c2cc(-c3ccccc3)nc3cc(-c4ccc(F)cc4)nn23)CC1	83.7*	1.1	-5.6	-4.8	3.9
CCOc1ccc(S(=O)(=O)N(CC)CC)cc1NS(=O)(=O)c1ccc(F)c(F)c1F	6.6	1	3.0	-7.7	12.3
CN(C)c1ccc(/C=C2/NC(=O)NC2=O)cc1	9.1	1	3.6	-2.5	-5.3
CCCCc1nc(SCC(=O)Nc2ccc(S(N)(=O)=O)cc2)n[nH]1	3.6	1	-1.2	60.2*	-1.7
CCCc1c(OCCCCc2nn[nH]n2)ccc(C(C)=O)c1O	-1.6	1	-4.1	-11.0	34.8*!
O=C(c1ccc(Cl)c(Cl)c1)c1cnc(Nc2ccccc2)s1	86.8*	1	-0.2	-7.4	5.9
CC1(C(=O)OCC(=O)Nc2ccc3ccccc3c2)CC1(Cl)Cl (stereo not given)	66.3*	1	-1.2	-14.4	2.5
COC(=O)CSCC(=O)Nc1nnc(-c2cccc(C)c2)s1	-8.8	1	-2.2	-1.3	2.4
CCN1CCN(C(=O)c2ccc3c(c2)c(C)c(C)n3Cc2ccccc2)CC1	-11.2	1.1	-7.1	-22.5	-25.3
O=C(O)c1cccc(NS(=O)(=O)c2ccc(C3CCCCC3)cc2)c1	18.9	1	-1.9	-8.8	7.5
S=C(NCCCN1CCOCC1)Nc1ccc(Nc2ccccc2)cc1	2.8	1	-2.6	-6.9	-7.2
O=C(/C=C/c1ccc2c(c1)OCCCO2)c1ccc2ccccc2c1O	-2.7	0.9	10.2	14.1	31.6*
Cc1nc2c(-c3ccc(F)cc3)c(C)nn2c(C)c1CCC(=O)N1CCC(Cc2ccccc2)CC1	64.8*	1	-4.3	-7.0	-39.0
CCOc1cc(C(=O)Nc2ccc(NC(C)=O)cc2)ccc1OCC(=O)N1CCCCC1	9.5	1	1.0	-9.3	9.7
SMILES	WT yeast gro inh	TNAP act hi DEA	TNAP inh hiacc	TNAP inh noacc	Arbovirus anti
COC(=O)c1ccccc1NC(=O)CN1CCC(n2nnc3cc(F)ccc32)CC1	6.0	1.1	-6.0	-7.8	40.2*
N#CCc1ccc(NS(=O)(=O)c2ccc(C3CCCCC3)cc2)cc1	62.4*	1	1.3	-3.9	-29.3
O=C1CC(=O)N(Cc2ccco2)C(=S)N1	14.2	1.1	-7.5	-20.7	18.9
O=C(Nc1ccccc1)Nc1ccc(Br)c(Cl)c1	44.8	1	-2.6	-11.8	8.1
CN(C)c1ccc(/C=C2\N=C(c3ccc(Cl)c([N+](=O)[O-])c3)NC2=O)cc1	37.4	0.6	44.6	50.5*	-11.5
FC(F)(F)c1cccc(-c2ccn3ncnc3n2)c1	1.8	1	-2.3	-1.7	2.0
O=C(Nc1cc(S(=O)(=O)N2CCCCC2)ccc1Cl)c1ccccc1NS(=O)(=O)c1ccc(F)cc1	71.7*	1	4.6	1.6	-4.9
CC(NC(=O)c1ccccc1)C(c1cccs1)N1CCOCC1 (stereo not given)	-14.1	1	-2.6	-8.4	10.9
O=C1c2ccccc2CCC12N=NCC2c1ccc(Br)cc1 (stereo not given)	68.2*	1	-2.1	-5.9	0.7
Cc1ccc(S(=O)(=O)NCCSCc2ccccc2)cc1	14.5	1	-2.2	-7.1	3.9
O=C(Cc1cn(Cc2cccc(Cl)c2)c2ccccc12)N1CCCCCC1	68.5*	1.1	-5.4	-20.4	-18.5
O=C(N/N=C\c1cccc([N+](=O)[O-])c1O)C1COc2ccccc2O1 (stereo not given)	17.4	0.9	9.7	53.2*	-17.0
Cc1ccccc1NC(=S)NCc1ccc2[nH]c3c(c2c1)CCCC3	78.7*	1	-4.3	-7.7	-34.0
COc1ccc(/C=C/C(=O)NC(=S)NN2CCCCC2c2cccnc2)cc1OC (stereo not given)	-0.1	1	-4.3	-4.2	1.1
Clc1ccc(N/N=C/c2cccnc2)cc1	59.4*	1	3.1	-8.8	-29.3
CC1CCN(Cc2csc(N)n2)CC1	15.0	1	-2.5	-9.7	3.2
CCc1ccc(N2C(=O)CC(NNc3nc4ccccc4s3)C2=O)cc1 (stereo not given)	-3.3	1	-2.9	-16.5	-6.0
N#Cc1nc(-c2ccco2)oc1NCc1cccnc1	-5.9	1	0.6	-6.7	-0.7
Cc1ccc(-c2csc(NC(=O)C3=NN(c4ccccc4)C(=O)CC3)n2)cc1	22.0	1	2.1	-9.0	66.8*
COc1ccc(CCNS(=O)(=O)c2ccc3c(c2)OCCO3)cc1	-14.4	1	-2.7	-13.4	20.7
COc1ccc(OC)c(/C=N\NC(=O)CC(=O)NCCc2ccccc2)c1	10.5	1	-0.8	-5.3	31.4*
CC(=O)c1cccc(N(C(=O)Cn2nnc3ccccc32)C(C(=O)NCC2CCCO2)c2ccc(N3CCOCC3)cc2)c1 (stereo not given)	-13.5	1.1	-6.5	-10.9	2.7
O=C(Cn1nc(-c2ccc3c(c2)OCCO3)ccc1=O)Nc1cccc(NC(=O)c2ccccn2)c1	20.5	1	-3.4	-8.4	-3.6
C=CCn1c(SCc2c(C)noc2C)nnc1C1COc2ccccc2O1 (stereo not given)	28.1	1	-2.1	-2.0	71.0*
CCNC(=S)N/N=C(\C)c1cccc(OC)c1	9.4	1	2.8	-8.9	-4.2
CCOc1ccc(-c2cc(C(=O)OC)[nH]n2)cc1	-18.4	1.1	-6.2	85.3*	6.0

Source: PubChem BioAssay (several laboratories)
